Measured values published in ChEMBL document CHEMBL1137958, “2('),3(')-didehydro-2('),3(')-dideoxynucleosides are degraded to furfuryl alcohol under acidic conditions” (Bioorg Med Chem Lett, 2004).
pEC50, pIC50: −log10 of the molar value.

Columns and labels:
[1] = Estimated half-life at 20 degree C in 0.05 M pH 2 NaH2PO4 buffer; assay type: ADME; conditions: phosphate buffer
Method in brief: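 About 1 mg of nucleoside was dissolved in 0.05 M NaH2PO4 (pH 2.0) and stirred at ambient temperature for 24 h. Samples taken at 1 and 24 h were analysed by reverse-phase C18 HPLC, eluting with a gradient of 0.05 M triethylammonium bicarbonate to 70% acetonitrile. Half-life was estimated from the HPLC data, and TLC was run at 24 h.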

Vero = experiment: Cytotoxicity was determined in Vero cells, relative to RVT; assay type: functional, cell-based; conditions: Chlorocebus sabaeus
[2] = Cytotoxicity was determined in PBM cells, relative to RVT; assay type: functional, cell-based; conditions: Homo sapiens, PBMC
CCRF-CEM = experiment: Cytotoxicity was determined in CEM cells, relative to RVT; assay type: functional, cell-based; conditions: Homo sapiens
[3] = The anti-HIV-1 activity was assayed in activated human peripheral blood mononuclear (PBM) cells, relative to RVT; assay type: functional

| half-life [1] [min] | SMILES | pIC50 (Vero) | pIC50 [2] | pIC50 (CCRF-CEM) | pEC50 [3] | EC90 [3] [µM] |
| --- | --- | --- | --- | --- | --- | --- |
| < 2 | Nc1nc(O)c2ncn(C3C=CC(CO)O3)c2n1 (centres undefined) |  |  |  |  |  |
| 41 | Nc1nc(NC2CC2)c2ncn(C3C=CC(CO)O3)c2n1 (centres undefined) |  |  |  |  |  |
|  | C[C@@H]1C[C@@H]([C@H](O)CC2CC(=O)NC(=O)C2)C(=O)[C@@H](C)C1 [CYCLOHEXIMIDE] | 6.28 | 6.34 | 7.10 |  |  |
| 45 | Nc1nc(=O)n([C@@H]2C=C[C@H](CO)O2)cc1F [ELVUCITABINE] | < 4.00 | < 4.00 | < 4.00 | 7.17 | 1.9 |
|  | Nc1nc(=O)[nH]cc1F [FLUCYTOSINE] | < 4.00 | ≤ 4.00 | < 4.00 |  |  |
|  | OCc1ccco1 [FURFURYL ALCOHOL] | < 4.00 | < 4.00 | < 4.00 | < 4.00 | > 100 |
|  | Nc1nc2[nH]cnc2c(=O)[nH]1 [GUANINE] | 4.26 | < 4.00 | 4.19 |  |  |
| 50000 | Cc1cn([C@H]2C=C[C@@H](CO)O2)c(=O)[nH]c1=O [STAVUDINE] |  |  |  |  |  |
|  | Cc1c[nH]c(=O)[nH]c1=O [THYMINE] | < 4.00 | < 4.00 | < 4.00 |  |  |
|  | Cc1cn([C@H]2C[C@H](N=[N+]=[N-])[C@@H](CO)O2)c(=O)[nH]c1=O [ZIDOVUDINE] |  | < 4.00 |  | 8.70 | 0.02 |
